From PubChem
GPR7 antagonist = antagonists of human GPR7 (neuropeptides B/W receptor 1); P48145; GPR7-expressing cells, fluorescence antagonist assay; inhibition, % at 4.4 µM; hit rate 1.1% among 290,000; AID 1861; in the data active means inhibition above about 16%, passing the limit was not always enough;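 further: cells stimulated with the agonist NPW; 0% = agonist with vehicle and 100% = vehicle without agonist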
Target sequence (P48145 whole entry, looked up): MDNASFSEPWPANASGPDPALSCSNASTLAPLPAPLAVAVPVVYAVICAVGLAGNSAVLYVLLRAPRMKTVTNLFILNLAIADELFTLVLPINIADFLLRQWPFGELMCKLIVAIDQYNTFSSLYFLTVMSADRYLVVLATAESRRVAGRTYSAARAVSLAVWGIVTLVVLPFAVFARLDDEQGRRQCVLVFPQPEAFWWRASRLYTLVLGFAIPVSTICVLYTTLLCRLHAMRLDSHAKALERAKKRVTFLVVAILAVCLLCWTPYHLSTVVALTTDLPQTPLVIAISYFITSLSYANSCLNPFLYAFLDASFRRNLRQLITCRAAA
TAAR1 agonist = human TAAR1 agonism. activation, % at 3 µM. hit rate 0.99% among 360,000. Q96RJ0. CHO RD-HGA16 TAAR1, Fluo-8 calcium fluorescence; vehicle wells 0%, saturating PEA agonist 100%. AID 624467;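 active means activation above the mean activation of all test compounds in the run plus 3 SD, cut at about 38% in these data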
Target sequence (Q96RJ0 whole entry, looked up): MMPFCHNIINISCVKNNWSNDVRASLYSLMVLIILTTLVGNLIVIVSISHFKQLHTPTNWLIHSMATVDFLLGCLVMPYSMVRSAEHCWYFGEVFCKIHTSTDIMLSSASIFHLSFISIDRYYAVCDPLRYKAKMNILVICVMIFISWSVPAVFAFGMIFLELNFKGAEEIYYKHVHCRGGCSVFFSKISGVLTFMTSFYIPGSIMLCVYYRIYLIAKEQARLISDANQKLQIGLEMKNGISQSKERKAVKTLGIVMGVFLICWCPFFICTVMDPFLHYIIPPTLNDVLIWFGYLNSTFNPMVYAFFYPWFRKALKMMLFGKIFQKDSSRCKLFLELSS
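Assay system – CHO-derived RD-HGA16 cells with stable Gα16 and human TAAR1 · Compound dosing – one-point dosing at 3 µM (nominal) · Incubation – 17-24 h seeding, 75 min 37 °C dye, 30 min RT · Measured by – kinetic Fluo-8 calcium fluorescence · Control set – DMSO vehicle as 0%, PEA at EC100 as 100% · Repeats – single well for each compound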
TAAR1 antagonist = antagonists of human TAAR1 | Q96RJ0 | CHO RD-HGA16 TAAR1, Fluo-8 calcium fluorescence, antagonist | inhibition, % at 3 µM | hit rate 1.5% among 360,000 | AID 624466;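 active means inhibition above a per-plate cutoff, the mean inhibition of test compounds on that plate plus 3 SD, cut at about 49% in these data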;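 further: 0% = DMSO plus EC80 beta-PEA response and 100% = DMSO alone without agonist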
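Test system: CHO RD-HGA16 cells bearing hTAAR1 | Reagent: β-PEA, EC80 | Compound dosing: 3 µM, single point | Schedule: Dye loading 75 min at 37 °C, then 30 min room temperature | Signal: Calcium fluorescence with Fluo-8 | Evaluation: Percent inhibition of PEA-evoked calcium signal, max/basal emission ratio | Control set: DMSO-only wells and EC80 β-PEA-stimulated wells | Repeats: Singlicate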
OX1R antag-1 = blocks the human orexin 1 receptor | OX1R-expressing cells, FRET antagonist read-out | hit rate 1.8% among 330,000 | O43613 | inhibition, % at 6.6 µM; in the data active means inhibition mostly above about 38%, no sharp cut-off; inactive means mostly below about 40%;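 further: 0% = agonist challenge alone and 100% = reference antagonist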
OX1R antag-2 = human HCRTR1 antagonism | O43613 | CHO/OX1R cells, Fluo-8 calcium fluorescence, orexin A | inhibition, % at 5 µM | hit rate 0.43% among 330,000 | AID 434989;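 active means inhibition above its plate's threshold, mean inhibition of all tested compounds on the plate plus 3 SD, cut at about 37% in these data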;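 further: 0% = orexin A challenge wells and 100% = SB-334867-A antagonist wells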
CHO parental Ca = signal in parental CHO cells, OX1R antagonist counter-screen | inhibition, % at 5.6 µM | parental CHO-K1, ATP-induced calcium, Fluo-8 fluorescence | AID 463079 | hit rate 0.63% among 330,000;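 active means inhibition above that plate's mean sample inhibition plus 3 SD, cut at about 26% in these data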;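 further: 0% = ATP-challenged DMSO wells and 100% = DMSO wells without ATP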
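Measured by: calcium-sensitive Fluo-8 fluorescence / Test system: CHO parental line / Controls: ATP-challenged DMSO wells low, unchallenged DMSO wells high / Measure: % inhibition / Compound: single nominal dose of 5.6 µM per compound / Replicates: single well per compound, no replicates / Reagent: ATP as calcium-mobilizing challenge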
* hit, by the source's call; nt = not tested or not shown. The list is not random: actives were taken first. Their share in the collection is about 4.6%.

SMILES	GPR7 antagonist	TAAR1 agonist	TAAR1 antagonist	OX1R antag-1	OX1R antag-2	CHO parental Ca
O=C(Nc1ccc2nc3n(c(=O)c2c1)CCCC3)c1cccc([N+](=O)[O-])c1	-8.4	1.3	3.9	38.2	-18.6	-15.9
Cn1c(SCC(=O)Nc2ccccc2F)nnc1C1CCCCC1	-17.8	5.6	-28.2	5.7	-1.9	-1.9
CCN1CCN(CC(=O)Nc2ccccc2)C(=O)C1=O	15.3*	0.4	-9.5	13.6	-19.1	-10.1
Cn1ncc2c(Nc3ccc(Cl)c(Cl)c3)ncnc21	12.9	36.9	13.8	65.1*	7.9	-12.1
CS(=O)(=O)N(CC(=O)N/N=C/c1cccc2c1OCCO2)c1ccccc1Br	8.6	4.8	9.4	10.9	-17.0	-22.6
Cc1sc2ncnc(N3CCC(C(=O)NNC(=O)c4ccc(Cl)cc4)CC3)c2c1C	nt	9.6	43.8	33.7	-21.8	-9.8
CCOC(=O)c1c(CSc2ccccc2)n(C)c2cc(Br)c(OCC(O)CNC(CO)(CO)CO)cc12 (centres undefined)	-9.7	1.9	29.1	12.9	45.2	89.8*
COc1ccc(-c2cc(C(F)(F)F)n3nc(C(=O)NCc4ccco4)cc3n2)cc1OC	-3.7	-0.2	-21.4	42.0	-40.4	-23.8
O=C(O)c1cnc(-c2ccccc2)nc1Sc1ccccc1Cl	-5.0	-0.8	-24.1	56.0*	-22.1	-0.1
Cc1ccc([N+](=O)[O-])cc1N=C1C(=O)Nc2ccccc21	9.6	0.9	-21.9	16.7	-24.4	-2.4
O=C1C2CC=C(Cl)CC2C(=O)N1CCCCCCN1C(=O)C2CC=C(Cl)CC2C1=O (centres undefined)	13.7	40.6*	21.6	23.7	0.8	-12.1
Fc1ccc(CCNC(=S)Nc2ccc(F)c(Cl)c2)cc1	3.9	12.8	22.8	65.0	29.7	31.9*
CC(=O)c1cccc(NC(=O)c2ccc3ccccc3c2)c1	-0.9	20.4	36.8	8.5	-20.9	-19.6
COC(=O)[C@]12CCCCC=C1N(CCc1ccc(OC)c(OC)c1)C(=O)[C@H](CC(=O)N1CCCCC1)C2	nt	11.7	52.1*	nt	nt	nt
Cc1cc(-n2c(C)cc(C(=O)CSc3ncnc4ccccc34)c2C)no1	-5.4	15.3	45.5	46.8*	70.1*	66.3*
CCCC(=O)N1CCN(c2ccc(NC(=O)c3cc4ccccc4o3)cc2Cl)CC1	-14.8	18.3	84.4*	90.9*	59.7*	61.3*
Cc1ccc(NC(=O)CSc2nnc(-c3ccco3)n2N)cc1F	-4.4	40.8*	-32.8	11.9	-30.4	-22.2
CCC[C@@H](CN[C@@H](CNC)C(C)C)NCCCCc1ccccc1	8.2	13.9	-12.7	35.3	-23.9	-11.1
COc1cccc2sc(Nc3nc(-c4ccccn4)cs3)nc12	-5.6	nt	nt	113.6*	102.0*	45.0*
COc1ccc(/C=C/c2cccc[n+]2C)c(O)c1	-0.8	-0.6	-11.8	31.8	-0.8	0.6
CCN(CC)C(=O)CSc1nnc2nnc3cc(OC)ccc3n12	-5.2	1.4	-20.2	76.5*	-6.3	-12.3
COc1ccc(CCN(C)C2CCCN(C(=O)CCC(F)(F)F)C2)cc1OC (centres undefined)	-2.1	4.9	-19.5	2.7	-22.9	-11.4
COCCCNC(=O)C[C@@H]1C[C@@]2(C(=O)OC)CCCCC=C2N(Cc2ccc3c(c2)OCO3)C1=O	nt	5.0	13.8	nt	nt	nt
COC(=O)[C@]12CCCCC=C1N(Cc1ccc3c(c1)OCO3)C(=O)[C@H](CC(=O)NCc1ccc(OC)c(OC)c1)C2	nt	14.2	58.8*	nt	nt	nt
CC(C)C[C@H](NC(=O)c1ccccn1)C(=O)N1CCC[C@H]1C(=O)NCc1ccccc1	nt	3.5	-7.8	nt	nt	nt
SMILES	GPR7 antagonist	TAAR1 agonist	TAAR1 antagonist	OX1R antag-1	OX1R antag-2	CHO parental Ca
Cc1cn([C@H]2C[C@H](O)[C@@H](CNCc3cccn3-c3ccncc3)O2)c(=O)[nH]c1=O	nt	-0.3	8.8	nt	nt	nt
Cc1ccc(S(=O)(=O)/N=C2/NC(=O)/C(=C/c3cc([N+](=O)[O-])ccc3O)S2)cc1	16.8	30.4	37.5	19.6	42.8*	47.9*
COc1ccc(OC)c(CN2CCN(Cc3cccc4ccccc34)CC2)c1	-4.0	16.8	-42.8	11.6	-21.1	-32.7
O=C(Nc1ccc(-c2csc(Nc3ccc(Cl)cc3)n2)cc1)c1ccccc1	nt	3.9	50.7*	7.2	1.9	1.3
CNc1ncnc2c1ncn2[C@H]1CN(CCOC)C[C@@H](CO)O1	nt	8.7	-39.6	nt	nt	nt
Cc1ccc(S(=O)(=O)N(C)C)cc1N	-0.9	0.9	3.6	8.9	-17.9	-13.6
O=C1N/C(=C/c2ccsc2)C(=O)N1c1ccccc1	1.0	43.7*	17.5	11.1	-4.2	-1.8
Oc1c(Br)cc(Br)cc1CNc1cccc2cccnc12	-6.3	3.5	-5.2	28.6*	4.8	-9.0
CCOc1ccc(S(=O)(=O)N2CCc3ccccc3C2)cc1	19.8*	0.5	20.4	10.8	-5.9	17.9
Cc1cc(C(=O)CSc2nc3ccccc3[nH]2)c(C)n1Cc1ccco1	0.4	9.7	43.8	77.4*	24.9	48.9*
Cc1ccc(N/C(N)=N/c2nc(C)cc(N3CCCCC3)n2)c(C)c1	26.8*	21.8	24.1	20.6	-1.2	9.0
CN1C(=O)C(N=Nc2ccccc2C(=O)O)N(C)C1=S (centres undefined)	-9.4	18.5	18.8	30.3	6.7	19.9
COc1ccc(CC(=O)Nc2ccc(N3CCOCC3)cc2)cc1S(=O)(=O)N1CCOCC1	-9.1	0.3	-24.2	28.6	-17.8	-12.0
O=C(NCc1ccc(F)c(F)c1)c1cccc2c(-c3cccnc3)coc12	nt	6.8	43.8	nt	nt	nt
CN(C)S(=O)(=O)Oc1ccsc1C(=O)Nc1ccc(Br)cc1	5.5	-0.2	11.8	41.5	-35.5	-14.7
COc1ccccc1OCCC(=O)OCC(=O)c1c(N)n(C)c(=O)n(C)c1=O	-11.6	1.6	-10.3	16.6	-13.6	-16.0
O=C(NNC(=O)c1ccc([N+](=O)[O-])cc1)c1ccncc1	5.1	2.4	1.0	70.3*	8.7	10.6
CC(=O)NS(=O)(=O)c1ccc(NC(=O)c2oc3c(Cl)cccc3c2C)cc1	-15.0	nt	nt	15.4	-1.6	-0.1
